Published values pooled from the literature.
Protocols differ between the studies behind these lines.
Target: Muscle, skeletal receptor tyrosine-protein kinase (MUSK, Homo sapiens, UniProt O15146)
Sequence (O15146 24-869, as in one of the studies): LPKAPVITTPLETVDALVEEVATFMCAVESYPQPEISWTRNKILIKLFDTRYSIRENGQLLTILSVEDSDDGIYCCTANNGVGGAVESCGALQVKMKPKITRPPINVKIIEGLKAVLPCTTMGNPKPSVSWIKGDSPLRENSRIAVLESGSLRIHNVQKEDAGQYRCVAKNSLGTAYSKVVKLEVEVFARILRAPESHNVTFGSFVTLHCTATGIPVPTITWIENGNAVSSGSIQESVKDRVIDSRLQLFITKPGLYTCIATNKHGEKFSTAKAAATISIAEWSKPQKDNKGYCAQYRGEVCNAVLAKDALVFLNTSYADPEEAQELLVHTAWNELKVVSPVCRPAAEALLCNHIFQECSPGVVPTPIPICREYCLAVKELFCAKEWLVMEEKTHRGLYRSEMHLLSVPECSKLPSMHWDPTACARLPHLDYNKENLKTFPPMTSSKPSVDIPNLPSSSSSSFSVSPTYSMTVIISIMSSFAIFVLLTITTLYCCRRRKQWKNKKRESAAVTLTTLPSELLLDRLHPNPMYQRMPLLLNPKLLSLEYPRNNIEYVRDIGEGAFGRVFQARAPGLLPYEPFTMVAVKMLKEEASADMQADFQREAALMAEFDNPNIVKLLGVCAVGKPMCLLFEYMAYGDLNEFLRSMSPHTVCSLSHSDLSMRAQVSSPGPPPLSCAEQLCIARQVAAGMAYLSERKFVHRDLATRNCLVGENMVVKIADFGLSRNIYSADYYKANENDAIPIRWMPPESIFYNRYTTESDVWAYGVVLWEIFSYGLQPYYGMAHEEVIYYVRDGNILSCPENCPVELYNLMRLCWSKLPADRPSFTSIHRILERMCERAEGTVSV

| SMILES | assay | setting | endpoint | value |
| --- | --- | --- | --- | --- |
| Cc1cc(NC(=O)c2cccc3cc(-c4cccc5[nH]nc(N)c45)ccc23)ccc1F | enzyme activity, inhibitor | 0.1 µM | activity vs control | 99% |
| NS(=O)(=O)c1cc(NC(=O)Cc2ccccc2)ccc1Oc1cccc(Cl)c1 | cell-free assay, competition with immobilised ligand | 1 µM | remaining binding | 100% |
| O=C(Nc1cnn(-c2csc(C(=O)NC3COC3)c2)c1)Nc1ccccc1Cl | enzyme activity, inhibitor | 5 µM | remaining activity | 94.5% |
| CC(C)(O)[C@H]1CC[C@H](Nc2ccc3ncc(-c4cccc(C(F)(F)F)c4)n3n2)CC1 | enzyme activity, inhibitor | 1 µM | remaining activity | 23.7% |
| CNC(=O)c1cc(Oc2ccc(NC(=O)Nc3ccc(Cl)c(C(F)(F)F)c3)cc2)ccn1 | enzyme activity, inhibitor | 10 µM | inhibition | 100% |
| CN1CC(Oc2cnc(C#N)cc2-c2ccn3nc(NC(=O)C4CC4)cc3c2)C1 | enzyme activity, inhibitor | 1 µM | inhibition | 6% |
| Cc1ccc(Nc2nccc(N(C)c3ccc4c(C)n(C)nc4c3)n2)cc1S(N)(=O)=O | enzyme activity, inhibitor | 10 µM | inhibition | 97% |
| COc1cc2ncnc(Nc3ccc(Oc4ccccc4)cc3C)c2cc1OC | enzyme activity, inhibitor | 1 µM | inhibition | 4% |
| CC(=O)C1=C(C)N(c2cccc(C(F)(F)F)c2)C(=O)N[C@@H]1c1ccc(C#N)nc1 | cell-free assay, competition with immobilised ligand | 1 µM | remaining binding | 100% |
| COc1cc(Cl)c(C(=O)N[C@@H](CN[C@H]2CC[C@@H](N)CC2)Cc2ccc(C#N)cc2)cc1-c1ccc(CN[C@H](C)c2ccc(C)cc2)o1 | enzyme activity, inhibitor | 1 µM | remaining activity | 84% |
| N#CCCc1ccc2c(c1)-c1[nH]c3ccc([N+](=O)[O-])cc3c1CC(=O)N2 | cell-free assay | 0.5 µM | remaining signal | 63% |
| CCN(CC)CCNC(=O)c1c(C)[nH]c(/C=C2\C(=O)Nc3ccc(F)cc32)c1C | enzyme activity, inhibitor | 0.3 µM | inhibition | 98% |
| C[C@@H]1CN(c2cc(-c3nn(C)c4ccc(OC5(C)CC5)cc34)ncn2)C[C@H](C)O1 | cell-free assay, competition with immobilised ligand | 1 µM | remaining binding | 92% |
| Cc1cnc(NC2CCOCC2)nc1-n1cnc(C(=O)NC(CN)c2cc(F)cc(Cl)c2)c1 (stereo not drawn) | enzyme activity, inhibitor, radiometric | 1 µM | remaining activity | 97% |
| CNCc1ccccc1-c1csc([C@H](C)Nc2nc(C)nc3cc(OC)c(OC)cc23)c1 | cell-free assay, competition with immobilised ligand | 1 µM | remaining binding | 90% |
| O=C1Nc2ccc(Cl)cc2C1=Cc1cc(Cl)c(O)c(Cl)c1 | cell-free assay | 0.5 µM | remaining signal | 65.5% |
| CS(=O)(=O)NCC[C@H](NC(=O)c1cncc2c1cnn2-c1ccc(F)cc1)c1ccnc(S(C)(=O)=O)c1 | cell-free assay, competition with immobilised ligand | 1 µM | remaining binding | 100% |
| CCCOc1ccc(OC)c(F)c1C(=O)c1ccc(C(=O)N[C@@H]2CNC[C@H]2NC(=O)c2ccc3[nH]ncc3c2)cc1 | enzyme activity, inhibitor | 0.75 µM | remaining activity | 13% |
| C[C@H](NC(=O)c1cnc2n1[C@](C)(Cc1ccc(C#N)cc1)C(=O)N2c1cc(Cl)c(F)c(Cl)c1)C(=O)NC1(c2ccccn2)CC1 | cell-free assay, competition with immobilised ligand | 1 µM | remaining binding | 100% |
| CCN(CC)c1ccc(C2=NNC(=O)CC2C)cc1[N+](=O)[O-] (stereo not drawn) | enzyme activity, inhibitor | 10 µM | remaining activity | 85% |
| CC(=O)Nc1c(C(C)=O)c(=O)n(C)c2nc(-c3ccc(Cl)cc3Cl)c(-c3ccc(Cl)cc3)cc12 | cell-free assay, competition with immobilised ligand | 1 µM | remaining binding | 100% |
| Cc1ccc(C(=O)Nc2ccc(CN3CCN(C)CC3)c(C(F)(F)F)c2)cc1C#Cc1cnc2cccnn12 | enzyme activity, inhibitor | 23.5 nM | remaining activity | 8% |
| CCC(=N\O)/C(C)=C/c1ccc(F)cc1 | cell-free assay, competition with immobilised ligand | 1 µM | remaining binding | 90% |
| CC(C)(C)c1nc(-c2cccc(NS(=O)(=O)c3c(F)cccc3F)c2F)c(-c2ccnc(N)n2)s1 | enzyme activity, inhibitor, radiometric | 1 µM | remaining activity | 113% |
